Assays:
[1] = molecular target: Hypoxia-inducible factor 1-alpha (Homo sapiens, UniProt Q16665); test: Inhibition of HIF-1alpha (unknown origin) transcriptional activity expressed in HEK293T cells co-transfected with renilla and HRE-firelfly luciferase incubated for 24 hrs by dual luciferase reporter gene assay; assay type: cell-based
In short: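 HEK293T cells were transfected for 24 h with HIF-1α (P2A), Renilla and HRE-firefly luciferase constructs, then exposed to test compounds for a further 24 h. The firefly signal (luciferin substrate) gave HIF-1 inhibition, normalized to the Renilla signal (coelenterazine substrate). Transcriptional activity was calculated by a formula given in the Supporting Information.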

HEK-293T [2] = test: Cytotoxicity against HEK293T cells at 50 uM; assay type: toxicity, cell-based; conditions: human
In short: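 Cytotoxicity was read from the Renilla signal of the dual-luciferase reporter run in HEK293T cells (24 h transfection, then 24 h compound exposure) at concentrations up to 50 μM.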

HEK-293T [3] = test: Downregulation of PDK1 mRNA expression in HEK293T cells measured after 24 hrs under hypoxia condition by RT-PCR analysis; conditions: Homo sapiens, dose 0.01-50 µM, DDE = dose-dependent effect
HEK-293T [4] = test: Downregulation of VEGF mRNA expression in HEK293T cells measured after 24 hrs under hypoxia condition by RT-PCR analysis; conditions: Homo sapiens, dose 0.01-50 µM, DDE = dose-dependent effect
[5] = Downregulation of VEGF protein expression in HEK293T cells at 50 uM measured after 24 hrs under […] condition by Western blot analysis relative to control; assay type: functional, Homo sapiens, HEK-293T

Hypoxia-inducible factor 1-alpha, sequence (Q16665 whole entry): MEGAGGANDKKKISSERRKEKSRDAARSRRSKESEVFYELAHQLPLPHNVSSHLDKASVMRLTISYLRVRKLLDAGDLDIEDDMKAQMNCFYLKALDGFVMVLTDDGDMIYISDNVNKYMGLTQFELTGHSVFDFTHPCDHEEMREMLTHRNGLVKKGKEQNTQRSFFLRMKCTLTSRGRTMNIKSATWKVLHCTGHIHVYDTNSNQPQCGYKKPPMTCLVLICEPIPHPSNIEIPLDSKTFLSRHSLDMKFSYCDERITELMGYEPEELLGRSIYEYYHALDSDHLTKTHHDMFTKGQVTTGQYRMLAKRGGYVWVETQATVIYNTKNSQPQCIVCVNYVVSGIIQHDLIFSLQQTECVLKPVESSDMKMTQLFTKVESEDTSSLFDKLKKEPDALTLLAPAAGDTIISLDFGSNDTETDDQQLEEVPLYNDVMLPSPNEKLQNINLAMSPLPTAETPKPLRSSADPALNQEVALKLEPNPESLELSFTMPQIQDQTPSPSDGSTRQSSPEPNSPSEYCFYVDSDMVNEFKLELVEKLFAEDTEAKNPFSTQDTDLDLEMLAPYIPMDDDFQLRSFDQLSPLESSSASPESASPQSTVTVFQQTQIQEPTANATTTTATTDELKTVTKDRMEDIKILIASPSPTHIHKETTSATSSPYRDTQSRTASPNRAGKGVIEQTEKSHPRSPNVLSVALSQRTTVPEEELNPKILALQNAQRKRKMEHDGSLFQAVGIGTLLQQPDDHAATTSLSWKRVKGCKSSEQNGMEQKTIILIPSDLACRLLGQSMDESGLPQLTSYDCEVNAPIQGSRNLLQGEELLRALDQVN

Structure (SMILES) | IC50 [1] [nM] | Activity (HEK-293T [2]) | Activity (HEK-293T [3]) | Activity (HEK-293T [4]) | Activity [5] [%]
O=C(NC1CCCCC1)c1noc2ccccc12 | 5400 | Non-Toxic |  |  | 
COc1ccccc1NC(=O)c1noc2ccccc12 | 5500 | Non-Toxic |  |  | 
CN(C)c1cccc(NC(=O)c2noc3ccccc23)c1 | 7400 | Non-Toxic |  |  | 
CCn1c2ccccc2c2cc(NC(=O)c3noc4ccccc34)ccc21 | 810 | Non-Toxic |  |  | 
O=C(c1noc2ccccc12)N1CCCCC1 |  | Non-Toxic |  |  | 
O=C(Nc1cccc(-c2ccccc2)c1)c1noc2ccccc12 | 1700 | Non-Toxic |  |  | 
COC(=O)c1ccc(O)c(NC(=O)COc2ccc(C34CC5CC(CC(C5)C3)C4)cc2)c1 | 2600 | Non-Toxic |  |  | 
O=C(Nc1noc2ccccc12)c1ccccc1 |  | Non-Toxic |  |  | 
O=C(Nc1ccccn1)c1noc2ccccc12 | 940 | Non-Toxic |  |  | 
O=C(NCc1ccccc1)c1noc2ccccc12 |  | Non-Toxic |  |  | 
O=C(Nc1ccccc1)c1ccon1 |  | Non-Toxic |  |  | 
CN(C)c1ccccc1NC(=O)c1noc2ccccc12 |  | Non-Toxic |  |  | 
O=C(Nc1ccccc1Cl)c1noc2ccccc12 | 2300 | Non-Toxic |  |  | 
O=C(Nc1ccncc1)c1noc2ccccc12 | 10000 | Non-Toxic |  |  | 
O=C1CCCc2cc(NC(=O)c3noc4ccccc34)ccc21 | 640 | Non-Toxic |  |  | 

Continued by falling IC50 [1], values first:

IC50 [1] [nM] | Structure (SMILES) | Activity (HEK-293T [2]) | Activity (HEK-293T [3]) | Activity (HEK-293T [4]) | Activity [5] [%]
640 | CC(=O)c1cccc(NC(=O)c2noc3ccccc23)c1 | Non-Toxic |  |  | 
480 | O=C(Nc1cccc([N+](=O)[O-])c1)c1noc2ccccc12 | Non-Toxic |  |  | 
310 | O=C(Nc1ccccc1)c1noc2ccccc12 | Non-Toxic |  |  | 
250 | O=C(Nc1cccc(Cl)c1)c1noc2ccccc12 | Non-Toxic |  |  | 
200 | COC(=O)c1cccc(NC(=O)c2noc3ccccc23)c1 | Non-Toxic |  |  | 
170 | COc1cccc(NC(=O)c2noc3ccccc23)c1 | Non-Toxic |  |  | 
75 | O=C(Nc1ccc2ccccc2c1)c1noc2ccccc12 | Non-Toxic |  |  | 
42 | O=C(Nc1ccc2scnc2c1)c1noc2ccccc12 | Non-Toxic |  |  | 
41 | O=C(Nc1ccc(Cl)cc1)c1noc2ccccc12 | Non-Toxic |  |  | 
40 | COc1ccc(NC(=O)c2noc3ccccc23)cc1 | Non-Toxic |  |  | 
24 | CC(=O)c1ccc(NC(=O)c2noc3ccccc23)cc1 | Non-Toxic | Dde | Dde | 20
24 | CN(C)c1ccc(NC(=O)c2noc3ccccc23)cc1 | Non-Toxic | Dde | Dde | 

— ChEMBL document CHEMBL5113556, “Benzo[d]isoxazole Derivatives as Hypoxia-Inducible Factor (HIF)-1α Inhibitors” (ACS Med Chem Lett, 2022)
